The record followed here is ChEMBL document CHEMBL1140960, “Synthesis of amide and urea derivatives of benzothiazole as Raf-1 inhibitor” (2008).

In brackets after ≈: the same amount, converted by molar mass. Activity calls are given as the source filed them. No cut-off for these calls is given here.

One test relates to NUGC-3. Put plainly: Antiproliferative activity against human NUGC3 cells by SRB assay. Format: functional. A digest of the protocol: (§1)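 Cells from exponential-phase cultures were trypsinized, counted and plated. Fixation used cold 10% TCA for 1 h at 4 °C, then water washes. Staining was 0.1% SRB in 1% acetic acid for at least 15 min, followed by 1% acetic acid rinses. Dye was solubilized in 10 mM unbuffered Tris base and absorbance read at 540 nm.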

The subject of the next test is MDA-MB-231. The experiment in a line: Antiproliferative activity against human MDA-MB-231 cells by SRB assay. In kind it is functional. A digest of the protocol:
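Trypsinized exponential-phase cells were plated at densities chosen for exponential growth over a 5-day assay. Cells were fixed with cold 10% TCA for 1 h at 4 °C, water-washed, stained at least 15 min with 0.1% SRB in 1% acetic acid, and rinsed with 1% acetic acid. Bound dye was solubilized in 10 mM unbuffered Tris base and OD read at 540 nm.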

Another test deals with SK-HEP1. Put plainly: Antiproliferative activity against human SKHEP1 cells by SRB assay. In kind it is functional. A digest of the protocol: as §1
(The SRB assay estimates cell density from bound dye.)

In test [1] the target is RAF proto-oncogene serine/threonine-protein kinase (Homo sapiens) (UniProt P04049). The experiment in a line: Inhibition of Raf1 at 50 uM by liquid scintillation counting. A digest of the protocol:
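Raf-1 and its substrate MEK were diluted together in buffer (20 mM MOPS pH 7.2, 25 mM β-glycerol phosphate, 5 mM EGTA, 1 mM orthovanadate, 1 mM DTT), with compound in 1% final DMSO. Reaction was started with [γ-33P]ATP (1000–3000 dpm/pmol) and run at 32 °C, usually 22 min. Samples went to phosphocellulose mats, were washed with 1% phosphoric acid and counted by scintillation; % inhibition is the mean of three experiments.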

RAF proto-oncogene serine/threonine-protein kinase (Homo sapiens), sequence (P04049 whole entry): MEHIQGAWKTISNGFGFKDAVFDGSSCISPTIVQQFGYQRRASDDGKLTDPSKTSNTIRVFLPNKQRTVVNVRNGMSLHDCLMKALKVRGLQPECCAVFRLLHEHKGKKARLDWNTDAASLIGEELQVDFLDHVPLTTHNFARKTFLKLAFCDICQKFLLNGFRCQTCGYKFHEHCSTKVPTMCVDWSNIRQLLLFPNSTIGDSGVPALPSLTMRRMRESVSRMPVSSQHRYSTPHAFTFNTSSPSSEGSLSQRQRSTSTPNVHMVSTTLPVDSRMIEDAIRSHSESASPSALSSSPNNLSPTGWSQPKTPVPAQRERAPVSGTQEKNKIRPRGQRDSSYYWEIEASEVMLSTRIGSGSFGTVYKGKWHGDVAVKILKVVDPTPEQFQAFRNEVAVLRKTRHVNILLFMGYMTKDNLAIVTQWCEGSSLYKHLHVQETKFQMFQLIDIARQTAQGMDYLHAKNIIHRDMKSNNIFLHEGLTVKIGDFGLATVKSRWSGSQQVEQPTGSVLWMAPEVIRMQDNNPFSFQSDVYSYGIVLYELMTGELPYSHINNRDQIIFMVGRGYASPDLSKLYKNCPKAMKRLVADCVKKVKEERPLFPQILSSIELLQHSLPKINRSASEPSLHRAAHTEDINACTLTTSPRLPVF

The GI50 is the concentration that inhibits growth by half. Read a low GI50 as more potent growth inhibition. Consider `COc1ccc(C(=O)Nc2nc3cc(C)cc(C)c3s2)cc1`, for which the GI50 was more than 10 µg/mL with NUGC-3, 1.03 µg/mL (≈ 3.3 µM) in the test with MDA-MB-231 and more than 10 µg/mL in the test on SK-HEP1.

In general, inhibition refers to the relative decrease from the control value, in per cent. The low end stands for a response near the control, the high end for a response far below the control. As for `O=C(Nc1cccc([N+](=O)[O-])c1)Nc1nc2ccc(F)cc2s1`, the inhibition in test [1] came out at 7.9%. Further, the results for the concentration for 50% growth inhibition (GI50) in the test on NUGC-3, in the test on MDA-MB-231 and in the test with SK-HEP1 were 0.83 µg/mL (≈ 2.5 µM), 0.89 µg/mL (≈ 2.68 µM) and 1.96 µg/mL (≈ 5.9 µM), respectively.

For `COc1cccc2sc(NC(=O)c3ccc([N+](=O)[O-])cc3)nc12`, the GI50 in the test on NUGC-3, in the test with MDA-MB-231 and in the test on SK-HEP1 was more than 10 µg/mL in each case.

For the compound `O=C(Nc1nc2ccc(C(F)(F)F)cc2s1)c1ccc([N+](=O)[O-])cc1`, the GI50 in the test with NUGC-3, in the test on MDA-MB-231 and with SK-HEP1 was more than 10 µg/mL throughout.

Turning to `COc1ccc2sc(NC(=O)c3ccc(C)cc3)nc2c1`, the 50% growth inhibitory concentration (GI50) with NUGC-3, with MDA-MB-231 and in the test with SK-HEP1 was more than 10 µg/mL each time.

`Cc1ccc2nc(NC(=O)Nc3cccc([N+](=O)[O-])c3)sc2c1`: the concentration for 50% growth inhibition (GI50) in the test on NUGC-3, in the test with MDA-MB-231 and in the test with SK-HEP1 was more than 10 µg/mL each time.

`Cc1ccc(C(=O)Nc2nc3cc(C)cc(C)c3s2)cc1`: the GI50 with NUGC-3 is 2.37 µg/mL (≈ 8 µM); with MDA-MB-231, 0.44 µg/mL (≈ 1.48 µM); with SK-HEP1 it was 2.17 µg/mL (≈ 7.32 µM).

Take `COc1cccc2sc(NC(=O)c3ccc(C#N)cc3)nc12`: the GI50 in the test with NUGC-3, with MDA-MB-231 and in the test with SK-HEP1 was more than 10 µg/mL throughout.

`COc1ccc2nc(NC(=O)c3ccc(C)cc3)sc2c1`: the GI50 in the test with NUGC-3, in the test with MDA-MB-231 and in the test with SK-HEP1 was more than 10 µg/mL each time.

As for `COc1cccc2sc(NC(=O)c3ccc(C)cc3)nc12`, the inhibition in test [1] was found to be 37%. The GI50 was more than 10 µg/mL in the test with NUGC-3, 0.86 µg/mL (≈ 2.88 µM) in the test on MDA-MB-231 and 2.01 µg/mL (≈ 6.74 µM) in the test on SK-HEP1.

For `COc1cccc2c1C(=O)c1c(O)c3c(c(O)c1C2=O)C[C@@](O)(C(=O)CO)C[C@@H]3O[C@H]1C[C@H](N)[C@H](O)[C@H](C)O1` [DOXORUBICIN], the GI50 with NUGC-3 was 0.11 µg/mL (≈ 0.202 µM); in the test with MDA-MB-231 it was 0.39 µg/mL (≈ 0.718 µM); with SK-HEP1, 0.07 µg/mL (≈ 0.129 µM).

As for `Cc1cc(C)c2sc(NC(=O)c3ccc(C(F)(F)F)cc3)nc2c1`, in test [1], the result was inactive. The values for the GI50 in the test with NUGC-3, with MDA-MB-231 and in the test on SK-HEP1 were 1.4 µg/mL (≈ 4 µM), 0.45 µg/mL (≈ 1.28 µM) and 1.36 µg/mL (≈ 3.88 µM), respectively.

As for `Cc1ccccc1NC(=O)Nc1nc2ccc(F)cc2s1`, the concentration for 50% growth inhibition (GI50) in the test with NUGC-3, in the test with MDA-MB-231 and in the test on SK-HEP1 was more than 10 µg/mL throughout.

In the case of `O=C(Nc1ccccc1)Nc1nc2ccc(F)cc2s1`, the concentration for 50% growth inhibition (GI50) in the test with NUGC-3, with MDA-MB-231 and in the test with SK-HEP1 was more than 10 µg/mL each time.

Turning to `O=C(Nc1cccc([N+](=O)[O-])c1)Nc1nc2ccc(Cl)cc2s1`, the result in test [1] was inactive. In addition, the results for the 50% growth inhibitory concentration (GI50) with NUGC-3, with MDA-MB-231 and in the test on SK-HEP1 were 1.03 µg/mL (≈ 2.95 µM), 0.82 µg/mL (≈ 2.35 µM) and 2.21 µg/mL (≈ 6.34 µM), respectively.

In test [1], `Cc1cc2nc(NC(=O)Nc3ccccc3C)sc2cc1C` showed an inhibition of 14.9%. The GI50 stood at 0.18 µg/mL (≈ 0.578 µM) with NUGC-3, 0.1 µg/mL (≈ 0.321 µM) in the test on MDA-MB-231 and 0.18 µg/mL (≈ 0.578 µM) in the test on SK-HEP1.

Take `Cc1cc(C)c2sc(NC(=O)c3ccc([N+](=O)[O-])cc3)nc2c1`: the outcome in test [1] was inactive. For the same compound, the 50% growth inhibitory concentration (GI50) turned out to be 1.32 µg/mL (≈ 4.03 µM) with NUGC-3, 0.29 µg/mL (≈ 0.886 µM) with MDA-MB-231 and 1.74 µg/mL (≈ 5.32 µM) in the test with SK-HEP1.

With `Cc1cc(C)c2sc(NC(=O)c3ccc(C#N)cc3)nc2c1`, the outcome in test [1] was inactive. For the same compound, the concentration for 50% growth inhibition (GI50) in the test on NUGC-3 came to 0.62 µg/mL (≈ 2.02 µM); with MDA-MB-231, 0.48 µg/mL (≈ 1.56 µM); in the test with SK-HEP1, 1.18 µg/mL (≈ 3.84 µM).

With `COc1ccc2sc(NC(=O)c3ccc(C(F)(F)F)cc3)nc2c1`, the 50% growth inhibitory concentration (GI50) with NUGC-3, with MDA-MB-231 and in the test with SK-HEP1 was more than 10 µg/mL in each case.

Compound `COc1ccc(C(=O)Nc2nc3c(OC)cccc3s2)cc1` showed an inhibition in test [1] of 7.8%. Further, the 50% growth inhibitory concentration (GI50) in the test with NUGC-3 worked out at 3.46 µg/mL (≈ 11 µM); in the test on MDA-MB-231, 1.25 µg/mL (≈ 3.98 µM); in the test with SK-HEP1, 2.11 µg/mL (≈ 6.71 µM).

For `COc1ccc2sc(NC(=O)c3ccc([N+](=O)[O-])cc3)nc2c1`, the 50% growth inhibitory concentration (GI50) in the test on NUGC-3, with MDA-MB-231 and with SK-HEP1 was more than 10 µg/mL each time.

Consider `COc1ccc(C(=O)Nc2nc3cc(OC)ccc3s2)cc1`, for which the GI50 with NUGC-3, with MDA-MB-231 and in the test with SK-HEP1 was more than 10 µg/mL in each case.

For `O=C(Nc1nc2ccc([N+](=O)[O-])cc2s1)c1ccc(C(F)(F)F)cc1`, the GI50 in the test on NUGC-3 worked out at 1.65 µg/mL (≈ 4.49 µM); in the test on MDA-MB-231 it was 1.89 µg/mL (≈ 5.15 µM); in the test with SK-HEP1 it was 2.1 µg/mL (≈ 5.72 µM).

For `COc1ccc2sc(NC(=O)c3ccc(C#N)cc3)nc2c1`, the GI50 with NUGC-3, in the test with MDA-MB-231 and with SK-HEP1 was more than 10 µg/mL throughout.

On to `COc1cccc2sc(NC(=O)c3ccc(C(F)(F)F)cc3)nc12`, for which the concentration for 50% growth inhibition (GI50) in the test on NUGC-3, with MDA-MB-231 and with SK-HEP1 was more than 10 µg/mL throughout.

Consider `O=C(Nc1nc2ccc(F)cc2s1)Nc1ccccc1F`, for which the concentration for 50% growth inhibition (GI50) with NUGC-3, in the test with MDA-MB-231 and with SK-HEP1 was more than 10 µg/mL each time.

As to `COc1ccc(NC(=O)Nc2nc3ccc(F)cc3s2)cc1`, the GI50 with NUGC-3, with MDA-MB-231 and in the test on SK-HEP1 was more than 10 µg/mL in each case.
